Source: PubChem BioAssay
PostGolgi yeast – growth inhibition of a yeast mutant, post-Golgi transport screen. post-Golgi transport phenotypic cell assay. inhibition, % at 10 µM. 0.9% of 98,000 active;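 also: yeast cells grown in 1536-well plates; yeast grown about 18 h at 30C before absorbance read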
PostGolgi ctrl – yeast control strain growth, post-Golgi counter-screen. inhibition, % at 10 µM. efflux-deficient yeast background strain, growth absorbance A615, 16 h. 5% of 98,000 active
D1 mod – allosterically modulates the human D1 dopamine receptor. P21728. HEK293 D1, CRE-luciferase, dopamine EC30 potentiation; actives deviate in either direction. 5.9% of 58,000 active. B-score at 10 µM;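 active = luminescence count or its row- and column-corrected plate score outside the 99.7% band of the plate's sample wells, on either side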
Ecoli WT expand – blocks growth of wild type E. coli BW25113; OD600 absorbance; growth inhibition, % at 100 µM; 0.15% of 98,000 active; AID 710;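 active = growth inhibition above about 50% at one test dose, limit read from the data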;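 also: growth measured after 20 h incubation at 37 °C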
tolC growth inh – growth inhibitors of E. coli BW25113 tolC mutant. growth inhibition, % at 10 µM (by protocol). OD615. 2.2% of 65,000 active;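 active = growth inhibition at or above a cutoff equal to the mean over every tested compound plus 3 SD, cut at about 60% in these data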;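 also: growth measured after 20 h incubation at 37 °C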
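Material: E. coli BW25113 ΔtolC::kan, tolC deletion mutant strain. Measure: percent growth inhibition. Schedule: 37 °C, 20 h exposure. Doses: single-point testing at 10 µM. Signal: A615 absorbance measurement. Buffer or medium: kanamycin-containing LB broth (50 µg/mL).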
hDAT+cocaine – changed human dopamine transporter uptake under cocaine IC80 | B-score at 10 µM | LLC-PK1 hDAT cells, [14C]-dopamine uptake with cocaine IC80; actives deviate in either direction | Q01959 | 1.3% of 110,000 active;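 active = Z score or B-score, a plate-position-corrected score, falls beyond the plate's 99.7% confidence bounds, in either direction; inactive = both scores lie inside the 99.7% bounds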;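 also: scored against the spread of the other compound wells on the same plate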
Target sequence (Q01959 whole entry, looked up): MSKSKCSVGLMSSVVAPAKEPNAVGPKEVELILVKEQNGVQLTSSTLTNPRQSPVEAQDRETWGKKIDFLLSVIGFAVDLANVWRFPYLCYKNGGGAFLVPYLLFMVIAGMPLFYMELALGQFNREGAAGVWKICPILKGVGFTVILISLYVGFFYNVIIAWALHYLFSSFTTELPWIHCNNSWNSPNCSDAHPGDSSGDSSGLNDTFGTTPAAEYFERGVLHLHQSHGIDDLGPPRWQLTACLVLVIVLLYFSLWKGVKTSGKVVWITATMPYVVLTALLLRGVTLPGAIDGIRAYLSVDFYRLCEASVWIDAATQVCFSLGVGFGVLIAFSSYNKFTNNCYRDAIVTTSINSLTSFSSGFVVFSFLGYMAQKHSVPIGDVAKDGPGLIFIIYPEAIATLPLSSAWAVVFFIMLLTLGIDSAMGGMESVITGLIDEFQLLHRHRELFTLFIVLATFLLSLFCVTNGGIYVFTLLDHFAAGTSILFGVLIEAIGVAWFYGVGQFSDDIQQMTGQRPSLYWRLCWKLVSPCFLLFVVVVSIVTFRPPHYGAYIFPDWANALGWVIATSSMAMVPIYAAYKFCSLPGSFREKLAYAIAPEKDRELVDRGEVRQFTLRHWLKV
D1 PAM confirm – D1 receptor (human) allosteric modulation, confirmed. shares compounds with D1 mod. HEK293 D1 CRE-luciferase, dopamine EC30 potentiation; hits give high values. luminescence at 10 µM. 88% of 2,200 active;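 active = luminescence in either of two replicates above the same-plate mean plus 3 SD of the low-dose dopamine control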
D1 no dopamine – activates D1 CRE-luciferase signal without dopamine present | AID 646 | shares compounds with D1 mod | luminescence at 10 µM | HEK293 D1 CRE-luciferase, luminescence, no dopamine; hits give high values | 0.8% of 1,900 active; in the data active = luminescence above about 3900
Isoprot counter – alters isoproterenol CRE-luciferase response in HEK293 cells; shares compounds with D1 mod; HEK293 D1 CRE-luciferase, isoproterenol EC30 counter-screen; calls only at 10 µM; 63% of 2,200 active;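 active = luminescence in either replicate above plate mean of wells with a partly effective reference agonist dose plus 3 SD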;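 also: isoproterenol raises cAMP through native beta-adrenoceptor Gs so signal bypasses D1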
* = called active by the depositor; i = inactive; . = not tested or not shown; + = active, no number. In the library only some 9.3% were active in any assay of this set; here they are far more common. Rule as the data show it, unless noted: active = inhibition above about 30%; inactive = the rest.

SMILES	PostGolgi yeast	PostGolgi ctrl	D1 mod	Ecoli WT expand	tolC growth inh	hDAT+cocaine	D1 PAM confirm	D1 no dopamine	Isoprot counter
Cc1nn2c(N3CCCC3)cc(C(C)C)nc2c1-c1ccccc1	22	-2	5.3*	7	-11	-0.24	5624*	1528	i
c1ccc(Cn2nnc3c(N4CCc5ccccc54)ncnc32)cc1	1	7	3*	-13	-11	-0.84	6044*	1608	i
COc1ccc(S(=O)(=O)Nc2cc(OC)c(NC(=O)c3ccco3)cc2OC)cc1	-13	7	1.7	-5	7	0.56	.	.	.
C=CCN(CC(=O)NCc1ccccc1)C(=O)c1csnn1	-3	1	3*	10	-6	-1.8	6904	1720	i
N#CCCCn1c(-c2ccccc2)noc1=O	24	7	6.4*	-3	3	-0.98	4628	1604	i
O=C(CN(C1CCCCC1)S(=O)(=O)c1ccc(Cl)cc1)NCc1ccncc1	1	0	-0.056	0	6	0.56	.	.	.
C=CCn1c(=O)c2ccccc2n2c(SCc3c(C(=O)OCC)oc4ccccc34)nnc12	.	.	0.014	.	4	1.3	.	.	.
c1coc(-c2nn3c(-c4ccco4)nnc3s2)c1	-3	14	2.8*	0	-6	.	12468*	1852	+
CC1CCCCN1CCCNC(=O)c1ccc2c(=O)n(CCc3ccccc3)c(=O)[nH]c2c1 (stereo not drawn)	-2	2	.	-2	.	0.93	.	.	.
CCOc1ccc(OCC)c(NC(=O)CN2CCN(C(=O)c3ccco3)CC2)c1	7	7	26*	-3	0	0.015	4124	1704	i
CCOC(=O)c1c(C)oc2c1c(C(c1ccccc1)N1CCOCC1)c(O)c1ccccc12 (stereo not drawn)	-4	29	.	-3	.	-0.69	.	.	.
Cc1ccc2nsnc2c1S(=O)(=O)NCCc1c(C)[nH]c2ccc(F)cc12	6	-2	.	-7	.	0.45	.	.	.
O=C(c1ccccc1)c1nc[nH]c1C(=O)Nc1ccccn1	22	-2	4.6*	2	-14	-0.11	9124*	2104	i
CCc1ccc(Nc2nnc(SCc3cc(=O)n4ccsc4n3)s2)cc1	18	5	.	1	.	.	.	.	.
CSc1nc2c(c(=O)n1-c1ccccc1)SCC2	3	13	2.7*	-2	4	-0.026	11540*	1796	i
COc1cc2c(cc1OC)-c1cc(Nc3ccc4c(c3)OCCO4)nc(=O)n1CC2	-2	-6	24*	2	14	0.85	13360*	1788	+
CCC1Oc2ccc(C)cc2N(CC(=O)NCCN2C(C)CCCC2C)C1=O (stereo not drawn)	8	-7	5*	-7	-3	-1.1	4656	1552	i
Cc1cc(C(=O)CSc2nnc(-c3ccco3)o2)c(C)n1Cc1ccco1	-5	-2	-0.4	-9	39	0.42	.	.	.
CC(=O)NCCn1c(SCc2cc(=O)n3cc(Cl)ccc3n2)nc2ccccc2c1=O	-2	-1	3.7*	3	0	1.4	8148*	1496	+
CCN1CCN(CCC(=O)Nc2ccccc2OC)CC1	-10	6	-0.55	2	-24	1.8	.	.	.
COc1ccccc1CNC(=O)C(C)NS(=O)(=O)c1ccc(Br)cc1 (stereo not drawn)	.	.	.	.	.	-0.4	.	.	.
COc1cc2c(cc1OC)-c1cc(NC3CCCCCC3)nc(=O)n1CC2	12	-2	4*	3	16	0.62	20748*	2368	+
CCN=C1SC(C(N)=O)CC(=O)N1CC (stereo not drawn)	3	8	6.3*	1	-10	-0.34	10588*	1464	i
COCCNC(=O)c1ccc(CS(=O)(=O)c2ccc(C)cc2)o1	7	-7	0.26	-2	-8	0.17	.	.	.
CCC(CC)C(=O)Nc1ccccc1NC(C)=O	14	-1	0.43	0	-15	0.25	.	.	.
SMILES	PostGolgi yeast	PostGolgi ctrl	D1 mod	Ecoli WT expand	tolC growth inh	hDAT+cocaine	D1 PAM confirm	D1 no dopamine	Isoprot counter
COc1ccc(Cc2nn3c(-c4ccccc4Br)nnc3s2)cc1	1	45*	5.4*	-10	44	0.98	8536*	1392	+
CCN(CC)c1ccc(C(=O)OCC(=O)N2CCN(c3ccccc3)CC2)cc1	24	-1	1.9	-11	-5	1.8	.	.	.
CCOC(=O)c1cc(C(=O)OCC)cc(-n2c(C)cc(C(=O)CN3CCOCC3)c2C)c1	-11	-3	4.9*	0	2	3	7880*	.	i
Cc1ccccc1Cn1c(-c2cncs2)nc2ccccc21	24	35*	14*	-5	30	-0.086	20248*	.	+
CC(=O)c1cc(C#N)c(SCC(=O)OC(C)(C)C)nc1C	12	14	3.4*	4	0	0.11	10808*	1660	i
CCOc1cccc(-c2nnc3n2N=C(c2cc(OC)ccc2OC)CS3)c1	-1	58*	17*	3	22	0.69	13520*	.	+
CCOc1ccc(C2c3c(oc4ccccc4c3=O)C(=O)N2c2ccc(C)cn2)cc1OC (stereo not drawn)	-4	19	2.5	-14	20	-0.057	.	.	.
CCOC(=O)c1cc2cc(F)ccc2nc1C	-6	3	10*	11	-2	0.3	12456*	1480	+
CCOC(=O)c1c(NC(=O)CN2CCOCC2)sc2c1CCCC2=O	-4	26	5.4*	-1	10	0.3	8480*	1768	+
CCCCNC(=O)c1onc(CSc2ccccn2)c1C(=O)NCCCC	.	.	.	.	.	2	.	.	.
O=C(CS(=O)(=O)Cc1ccccc1)Nc1nc2ccccc2s1	-5	27	0.11	-3	20	-0.24	.	.	.
CSc1nc(Cl)cc(N(CCO)CCO)n1	12	-9	.	-2	.	0.23	.	.	.
CCOC(=O)CSC1=C(C#N)C(c2ccc(C)o2)CC(=O)N1 (stereo not drawn)	-2	4	5.4*	3	6	0.47	9204*	1688	i
COC(=O)c1ccccc1NC(=O)c1ccc(COc2cccc3ccccc23)o1	0	9	.	-11	.	0.24	.	.	.
O=C(c1ccccc1C(=O)N1CCN(c2ccccc2F)CC1)N1CCN(c2ccccc2F)CC1	9	13	1.7	3	16	-0.17	.	.	.
CSC1=NCCN1C(=O)c1ccc(Br)o1	1	-6	5.7*	1	-13	-0.75	11560*	1672	i
N#CC1=C(N)S[C@H](C(=O)C23CC4CC(CC(C4)C2)C3)[C@H]1c1ccncc1	-9	5	12*	1	47	-0.091	12784*	1676	+
COc1ccccc1CNC(=O)C1CC(c2ccccc2[N+](=O)[O-])=NO1 (stereo not drawn)	-7	13	.	5	.	0.65	.	.	.
CCOC(=O)c1c(C)[nH]c(C(=O)OCC(=O)N2CCN(S(=O)(=O)c3ccccc3)CC2)c1C	-6	3	-0.6	-9	-6	-0.84	.	.	.
